Screens (PubChem BioAssay)
This is a sample that favours compounds with a hit; in the whole collection about 1.5% have one here.
HNF4A DNA FP: change in binding of human HNF4A to DNA, primary screen, biochemical, fluorescence polarization, FITC-DNA | 1 h | Hepatocyte nuclear factor 4-alpha (Homo sapiens), P41235 | 360,000 tested, 0.3% active | activity change, % at 10 µM; in the data active = activity change above about 30%, passing the limit was not always enough
TPT1 inhibitor: Candida albicans TPT1 enzyme inhibitors, primary screen, biochemical, fluorescence polarization. tRNA 2'-phosphotransferase TPT1 (Candida albicans SC5314). recombinant caTPT1, FP RNA substrate dephosphorylation. inhibition, % at 5 µM. 300,000 tested, 0.81% active;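 active = inhibition above the mean of all tested compounds plus 3 SD, set per screening campaign, cut at about 24% in these data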;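 note: plate controls were DMSO alone for no effect and ferristatin control at 100 nM for full effect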
CSN deneddyl inh: inhibitors of CSN-mediated cullin deneddylation, primary screen, biochemical, fluorescence polarization, uHTS | inhibition, % at 12.5 µM | Purified CSN, SCF-Nedd8-OG deneddylation | COP9 signalosome complex subunit 5 (Homo sapiens), Q92905 | AID 651999, 2013 | 360,000 tested, 0.38% active;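 active = pattern-corrected inhibition above about 35%, with an unprinted fluorescence ratio check between 0.5 and 1.5, limit read from the data, passing the limit was not always enough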;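 note: 0% = enzyme with substrate and 100% = substrate without enzyme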
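Assay system: HEK293T-derived human Csn5 enzyme; quantity: 0.24 nM enzyme; medium: Tris/NaCl/DTT buffer, pH 7.5; also added: substrate SCFSkp2-Nedd8OG, 10 nM; doses: 12.5 µM compound; schedule: 90 min reaction at room temperature; signal: FP; read-out: % inhibition of substrate cleavage by Csn5; benchmarks: substrate-only high control, full reaction low control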
Rpn11 block: Rpn11 (PSMD14) deubiquitinase inhibitors, primary screen, biochemical, fluorescence polarization, uHTS; 26S proteasome non-ATPase regulatory subunit 14 (Homo sapiens), O00487; human 26S proteasome, Ub4-pepOG fluorescence polarization; 20S core pre-blocked with epoxomicin; inhibition, % at 20 µM; 360,000 tested, 0.59% active; AID 588493, 2011;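 active = inhibition at 20 µM, scaled to each plate's controls, above about 33%, limit read from the data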
Rpn11 confirm: Rpn11 (PSMD14) deubiquitinase inhibitors, confirmation, biochemical, fluorescence polarization, single concentration; shares compounds with Rpn11 block; purified human 26S proteasome, Ub4-pepOG fluorescence polarization; proteasome pretreated with epoxomicin; inhibition, % at 20 µM; 1,900 tested, 29% active; AID 602318, 2012
MMP-2 counter: MMP-2 enzyme inhibition, confirmation, counter-screen for RPN11 inhibitor project, biochemical, fluorescence, single concentration; shares compounds with Rpn11 block; recombinant MMP-2, FRET peptide cleavage fluorescence; inhibition, % at 20 µM; 1,900 tested, 4% active; AID 602330, 2012;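 note: human MMP-2 activated beforehand with APMA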
Thrombin inh: bovine thrombin protease inhibition, confirmation, counter-screen for Rpn11 inhibitor project, biochemical, fluorescence polarization, single concentration; shares compounds with Rpn11 block; bovine thrombin cleavage of Ub4-pepOG; inhibition, % at 20 µM; 1,900 tested, 13% active; AID 602333, 2012;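 active = mean inhibition at least 40% at 20 µM, or signal 3 deviations below plate average, so some actives read negative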;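 note: plate controls were thrombin with DMSO for no effect and buffer wells lacking thrombin for full effect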
Target sequence (P00735 whole entry, looked up): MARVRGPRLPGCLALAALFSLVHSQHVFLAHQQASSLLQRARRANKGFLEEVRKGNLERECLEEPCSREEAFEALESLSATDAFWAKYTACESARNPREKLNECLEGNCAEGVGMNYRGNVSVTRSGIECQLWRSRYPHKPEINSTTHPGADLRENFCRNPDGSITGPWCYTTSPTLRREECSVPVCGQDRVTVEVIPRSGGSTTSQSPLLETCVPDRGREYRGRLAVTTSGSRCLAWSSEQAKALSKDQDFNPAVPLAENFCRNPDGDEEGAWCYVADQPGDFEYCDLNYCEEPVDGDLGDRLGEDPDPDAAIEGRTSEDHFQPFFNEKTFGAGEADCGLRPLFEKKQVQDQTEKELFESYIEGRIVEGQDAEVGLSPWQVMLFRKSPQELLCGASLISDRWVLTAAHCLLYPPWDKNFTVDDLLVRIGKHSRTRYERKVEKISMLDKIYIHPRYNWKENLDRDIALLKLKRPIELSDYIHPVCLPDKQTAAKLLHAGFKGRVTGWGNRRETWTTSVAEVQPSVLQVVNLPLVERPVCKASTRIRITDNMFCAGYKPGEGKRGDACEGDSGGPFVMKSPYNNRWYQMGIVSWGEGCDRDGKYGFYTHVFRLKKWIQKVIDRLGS
Numbers without * were called inactive; . = no result shown; + = active, no number. Cut-off read from the data, not from the text of the source, unless noted: active = inhibition above about 40%; inactive = the rest.

SMILES	HNF4A DNA FP	TPT1 inhibitor	CSN deneddyl inh	Rpn11 block	Rpn11 confirm	MMP-2 counter	Thrombin inh
CS(=O)(=O)N(CC(=O)Nc1ccc2c(c1)OCO2)c1ccccc1	-0.4	-2.1	-0.2	-4.2	.	.	.
COc1ccc(C2CC(=O)Oc3cc(C)c(Cl)c(C)c32)cc1 (centres undefined)	0.7	.	-4.5	-2.5	.	.	.
O=c1[nH]c(-c2ccc3c(c2)OCO3)nc2c1sc(=S)n2-c1ccccc1	-17.4	3.3	3.4	63.0*	38.1	-15.1	22.6
COc1cc(/C=C2\SC(=S)N(CC(=O)Nc3ccccn3)C2=O)cc(OC)c1OC	10.8	13.4	12.0	59.9*	38.1	-5.2	25.0
Cc1cc(=O)[nH]c2c1cnn2C(C)c1ccccc1 (centres undefined)	3.4	-3.9	0.1	-5.3	.	.	.
O=C(NCCCN1CCOCC1)c1cc2c(=O)[nH]c3ccccc3c2s1	3.9	2.3	9.6	57.6*	-4.9	-21.9	-7.9
Clc1cccc2sc(N3CCOCC3)nc12	-2.4	-0.9	-0.5	33.1*	-6.7	-46.7	-11.9
COc1cc(/C=C2\SC(=O)N(CC(=O)Nc3ccc(C)cc3)C2=O)cc(Cl)c1OCC(=O)O	-3.9	5.7	19.9	87.2*	4.4	-11.8	24.9
O=C(CCl)NCCN1C(=O)S/C(=C\c2cccnc2)C1=O	12.1	1.1	62.0*	45.7*	52.9*	23.4	-11.3
Cc1ccc(C(=O)NCCCNc2ccc(C(F)(F)F)cc2[N+](=O)[O-])cc1	12.3	7.9	3.0	40.8*	16.0	10.5	4.7
Cc1cccc(NC(=O)CSc2nccn2Cc2ccco2)c1C	1.2	-0.4	2.6	-5.5	.	.	.
Cc1c(NC(=O)c2cccc(-c3cc4ccccc4oc3=O)c2)cccc1-c1nc2ncccc2o1	2.6	2.1	12.8	137.9*	109.5*	-27.4	0.5
O=C(c1ccc2c3c(cccc13)CC2)C1CCCN(Cc2cccnc2)C1 (centres undefined)	0.7	2.6	-0.8	36.9*	-9.8	1.0	-17.0
CC(=O)NC(c1ccc(F)c(F)c1)c1nc(-c2ccccc2)cs1 (centres undefined)	8.4	.	0.1	-4.2	.	.	.
CCOC(=O)N1CCN(S(=O)(=O)c2ccc(C(=O)Nc3sc4c(c3C(N)=O)CCN(CC)C4)cc2)CC1	-0.2	15.2	1.9	26.1	.	.	.
O=C(c1ccc(Cl)c(Cl)c1)N1CCN(c2ccccn2)CC1	-0.4	.	0.1	0.2	.	.	.
Cc1cc(C(F)(F)F)nc(SCCN2CCOCC2)c1C#N	28.6	9.3	18.9	44.5*	50.0*	-13.1	29.3
COc1ccc(-n2c(N)c(C(=O)NCc3ccco3)c3nc4ccccc4nc32)cc1	7.0	8.0	9.2	16.5	.	.	.
CCOC(=O)N1CCN(C(=O)c2nc3ccccc3s2)CC1	-35.4	-4.6	-2.0	110.6*	-10.3	-12.3	-5.7
CCOc1ccc(CCNC(=O)c2nnn(CC(=O)Nc3ccc(C)cc3)c2N)cc1OCC	4.0	-0.3	1.4	84.3*	87.4*	-5.7	1.8
COCCn1c(SCC(=O)c2c[nH]c3ccccc23)nnc1-c1ccncc1	1.7	-1.0	-6.1	6.8	.	.	.
COc1ccc(Nc2nc3cc(C)ccc3cc2C#N)c(OC)c1	-14.9	-2.6	1.1	-9.3	.	.	.
O=C(O)c1ccc(COc2ccccc2[N+](=O)[O-])o1	-1.9	-0.6	-15.8	-11.9	.	.	.
O=S(=O)(c1cccc(F)c1)N1CCCN(c2ccc(C(F)(F)F)cn2)CC1	2.2	2.4	1.6	-2.5	.	.	.
N#Cc1c(C(F)(F)F)cc(-c2ccc(Cl)c(Cl)c2)nc1SCCN1CCOCC1	4.5	2.7	4.6	52.1*	16.8	-16.8	38.2
SMILES	HNF4A DNA FP	TPT1 inhibitor	CSN deneddyl inh	Rpn11 block	Rpn11 confirm	MMP-2 counter	Thrombin inh
Cc1ccc(N(Cc2ccccc2)C(=O)c2cc(S(=O)(=O)N3CCOCC3)ccc2F)cc1	14.7	.	7.8	45.6*	8.9	-18.7	-1.0
CCOc1ccc(NC(=O)/C=C/c2ccc(OC)cc2)c([N+](=O)[O-])c1	24.2	6.8	15.5	48.1*	-16.4	-26.4	-20.4
COc1ccc(-c2cc(-c3ccccc3)c(C#N)c(SCC(=O)O)n2)cc1	1.6	1.0	4.7	1.0	.	.	.
Cc1ccc(CCNC(=O)c2coc3nc4ccccc4nc23)cc1	12.3	13.8	3.0	41.4*	30.3	-29.7	-33.0
O=C(Nc1nc2ccccc2[nH]1)c1ccccc1O	-4.6	0.6	1.4	-2.9	.	.	.
Cc1ccc(CSc2sc(C(=O)c3ccccc3)c(N)c2C#N)cc1	9.7	2.1	3.0	80.6*	-4.3	3.9	-5.4
CCc1nc2oc3cc(OC)ccc3c(=O)c2c(=O)n1Cc1ccco1	16.6	0.2	12.8	+	-7.9	6.1	18.8
N#C/C(=C\Nc1ccc2cn[nH]c2c1)c1nc(-c2ccccc2)cs1	13.3	.	2.7	33.1	.	.	.
C=CCn1c(=O)c2ccc(C(=O)NCc3ccccc3)cc2n(Cc2ccc(C)cc2)c1=O	-1.2	-3.8	1.4	-1.3	.	.	.
COc1cc2c(cc1OC)C(C)N(CC(=O)Nc1ccc(S(=O)(=O)N3CCCC3)cc1)CC2 (centres undefined)	5.7	4.3	6.4	53.3*	-8.2	-20.1	-8.8
COc1ccc(-c2ccc3c(c2)S(=O)(=O)c2cccc(C(=O)N4CCN(c5c(Cl)cncc5Cl)CC4)c2C3=O)cc1OC	42.2*	.	21.0	75.6*	42.6*	-13.4	17.0
COc1ccc(N(CC(=O)N2CCN(C)CC2)S(=O)(=O)c2cc(C)ccc2OC)cc1Cl	2.3	-3.3	-1.0	-2.6	.	.	.
COC(=O)c1c(NC(=O)c2ccc(S(=O)(=O)N3CC(C)OC(C)C3)cc2)sc2c1CCN(C)C2 (centres undefined)	2.5	.	94.2	69.4*	92.7*	-50.0	35.4
O=c1[nH]c(-c2ccc(F)cc2)nc2c1sc(=S)n2-c1ccccc1	-0.5	-0.7	12.1	1.3	.	.	.
O=C(NCCCN1CCOCC1)c1cccc(NC(=O)c2ccccc2)c1	0.8	-3.1	-0.6	45.8*	-2.7	-17.6	-7.0
CCOC(=O)N1CCN(c2ccc(S(=O)(=O)N3CCC(C)CC3)cc2[N+](=O)[O-])CC1	3.2	.	-2.7	-1.4	.	.	.
